Key:
Assay type in all cases: functional
[1] = biological target: T1, Polyunsaturated fatty acid 5-lipoxygenase (Rattus norvegicus, UniProt P12527); experiment: (§1) Inhibition of 5-lipoxygenase by measuring 5-HETE levels in RBL-1 cell-free supernatant
T1 sequence (P12527 whole entry): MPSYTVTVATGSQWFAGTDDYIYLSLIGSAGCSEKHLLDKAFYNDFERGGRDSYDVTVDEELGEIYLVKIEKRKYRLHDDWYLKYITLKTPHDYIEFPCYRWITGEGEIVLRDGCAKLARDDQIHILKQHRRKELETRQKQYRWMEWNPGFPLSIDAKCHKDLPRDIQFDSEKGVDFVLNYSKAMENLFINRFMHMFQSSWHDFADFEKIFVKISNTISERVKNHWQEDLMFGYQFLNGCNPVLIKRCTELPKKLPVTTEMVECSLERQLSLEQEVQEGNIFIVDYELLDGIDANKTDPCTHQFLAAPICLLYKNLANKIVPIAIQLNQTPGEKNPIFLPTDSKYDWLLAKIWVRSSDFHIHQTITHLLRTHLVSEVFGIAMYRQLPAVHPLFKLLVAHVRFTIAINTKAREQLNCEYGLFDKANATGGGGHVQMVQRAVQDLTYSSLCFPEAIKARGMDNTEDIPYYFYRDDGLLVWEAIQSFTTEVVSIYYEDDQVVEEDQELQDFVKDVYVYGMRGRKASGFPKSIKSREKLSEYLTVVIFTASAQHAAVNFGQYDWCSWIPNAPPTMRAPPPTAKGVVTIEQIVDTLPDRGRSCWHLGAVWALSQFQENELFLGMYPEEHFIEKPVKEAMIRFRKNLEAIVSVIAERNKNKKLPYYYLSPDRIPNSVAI
Outline: (§2)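 Cell-free rat basophilic leukemia (RBL-1) supernatant, 150 µg protein per tube, in duplicate. Buffer: 35 mM NaH₂PO₄ pH 7.0, 5 µM ATP, 50 µM CaCl₂, 10 µM arachidonic acid. Compounds from DMSO stocks. Run at 37 °C for 10 min and stopped with citric acid. 5-HETE measured by radioimmunoassay against a standard curve. Percent change from control; some values given at 50 µM.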

Mus musculus [2] = experiment: Change in arachidonic acid induced oedema in mouse ear.
Outline: (§3)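 Male CFW Swiss Webster mice, n=6. Compound or vehicle (3:7 propylene glycol:ethanol) applied topically to the right ear, 10 µL each to outer and inner surface. After 30 min, arachidonic acid 4 mg/20 µL on the right ear and vehicle on the left.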

Mus musculus [3] = experiment: Inhibition of arachidonic acid oedema in mouse ear.; outline: as §3
[4] = biological target: T2, Polyunsaturated fatty acid 5-lipoxygenase (Rattus norvegicus) (UniProt P12527); experiment: as §1; conditions: concentration not given here; outline: as §2
T2 sequence (whole entry): T1 sequence (P12527 whole entry)

Compound | IC50 [1] | Change (Mus musculus [2]) | ED50 (Mus musculus [3]) | inhibition [4] | Change (Mus musculus [3])
O=C1c2ccccc2COc2ccc(CC(=O)N(O)C3CCCCC3)cc21 | 0.67 µM | -29% |  |  | 
CON(C)C(=O)CCc1ccc2c(c1)C(=O)c1ccccc1CO2 | > 50 µM | -41% |  |  | 
O=C(CCCCCCCCc1ccccc1)NO | 0.48 µM |  | 2.56 mg ear-1 |  | 
O=C(O)Cc1ccc2c(c1)C(=O)c1ccccc1CO2 [ISOXEPAC] |  |  | 55 mg ear-1 | 1.5% | 
CC(Cc1ccc(O)c(O)c1)C(C)Cc1ccc(O)c(O)c1 (configuration not stated) [NORDIHYDROGUAIARETIC ACID] |  |  | 3.1 mg ear-1 |  | 
COc1ccc2c(c1)c(CC(=O)O)c(C)n2C(=O)c1ccc(Cl)cc1 [INDOMETHACIN] |  |  | 1.63 mg ear-1 |  | 
O=C(Cc1ccc2c(c1)C(=O)c1ccccc1CO2)NO | 9 µM | -19% |  |  | 
CCN(O)C(=O)Cc1ccc2c(c1)C(=O)c1ccccc1CO2 | 0.58 µM | -52% |  |  | 
CN(O)C(=O)C(C)(C)Cc1ccc2c(c1)C(=O)c1ccccc1CO2 | 0.66 µM | 29% |  |  | 
CCN(O)C(=O)CCc1ccc2c(c1)C(=O)c1ccccc1CO2 | 0.15 µM | -55% |  |  | 
CC(C)Cc1ccc(C(C)C(=O)O)cc1 (configuration not stated) [IBUPROFEN] |  |  |  |  | -11%
CC(=O)N(O)CCc1ccc2c(c1)C(=O)c1ccccc1CO2 | 0.19 µM | -61% |  |  | 
O=C1c2ccccc2COc2ccc(CCC(=O)N(O)C3CCCCC3)cc21 | 2 µM | -14% |  |  | 
CC(C)N(O)CCc1ccc2c(c1)C(=O)c1ccccc1CO2 | 0.13 µM | -47% |  |  | 
CN(O)CCCc1ccc2c(c1)C(=O)c1ccccc1CO2 | 0.62 µM | -53% |  |  | 
CN(O)C(=O)CCc1ccc2c(c1)Cc1ccccc1CO2 | 0.02 µM | -67% | 0.7 mg ear-1 |  | 
CCN(O)CCc1ccc2c(c1)C(=O)c1ccccc1CO2 | 0.48 µM | -50% |  |  | 
CN(O)C(=O)Cc1ccc2c(c1)C(=O)c1ccccc1CO2 | 1.19 µM | -63% |  |  | 
CCN(O)C(=O)C(C)c1ccc2c(c1)C(=O)c1ccccc1CO2 (configuration not stated) |  | -38% |  | 94% | 
CN(O)CCc1ccc2c(c1)C(=O)c1ccccc1CO2 |  | -46% |  |  | 
CCN(O)CCc1ccc2c(c1)C(O)c1ccccc1CO2 (configuration not stated) | 0.45 µM | -47% |  |  | 
CC(C(=O)N(C)O)c1ccc2c(c1)C(=O)c1ccccc1CO2 (configuration not stated) | 1.3 µM | -44% |  |  | 
CC(C)N(O)C(=O)CCc1ccc2c(c1)C(=O)c1ccccc1CO2 | 0.58 µM | -63% |  |  | 
CN(O)C(=O)CCc1ccc2c(c1)C(=O)c1ccccc1CO2 | 0.01 µM | -66% | 0.69 mg ear-1 |  | 
CC(=O)N(O)Cc1ccc2c(c1)C(=O)c1ccccc1CO2 | 0.21 µM | -47% |  |  | 
CCN(O)CCc1ccc2c(c1)Cc1ccccc1CO2 | 0.32 µM | -50% |  |  | 
CC(C)N(O)C(=O)Cc1ccc2c(c1)C(=O)c1ccccc1CO2 | 1.23 µM | -52% |  |  | 

Reference: ChEMBL document CHEMBL1129289, “Dibenzoxepinone hydroxylamines and hydroxamic acids: dual inhibitors of cyclooxygenase and 5-lipoxygenase with potent topical antiinflammatory activity” (J Med Chem, 1996)
